{"data": "Published values of several laboratories", "organism": "Bacillus subtilis", "note": "Protocols differ between the studies behind these lines."}
{"Compound": "O=C(O)c1cn(C2CC2)c2cc(N3CCNCC3)c(F)cc2c1=O", "test": "microbial growth", "system": "6633", "conditions": "1000 µg/mL", "endpoint": "inhibition zone", "result": "29 mm"}
{"Compound": "N#CC(=Cc1ccc([N+](=O)[O-])cc1)C1=NC(=O)C(=Cc2cn(-c3ccccc3)nc2-c2ccccc2)S1", "test": "microbial growth, well diffusion", "conditions": "100000 µg/mL", "endpoint": "inhibition zone", "result": "23 mm"}
{"Compound": "O=C(N[C@H](CO)[C@H](O)c1ccc([N+](=O)[O-])cc1)C(Cl)Cl", "test": "microbial growth, disc diffusion", "conditions": "50 µg/disc", "endpoint": "inhibition zone", "result": "21 mm"}
{"Compound": "Cc1c(NC(=O)CC2=NC(=O)CS2)c(=O)n(-c2ccccc2)n1C", "test": "microbial growth, well diffusion", "conditions": "100000 µg/mL", "endpoint": "inhibition zone", "result": "26 mm"}
{"Compound": "O=C(O)CN1C(=O)/C(=C/c2ccc(-c3ccc(N(c4ccccc4)c4ccccc4)cc3)c3ccccc23)NC1=S", "test": "microbial killing, broth dilution", "system": "ATCC6633", "endpoint": "MBC", "result": "> 1000 µg/mL"}
{"Compound": "CC[C@H]1OC(=O)[C@H](C)[C@@H](O[C@H]2C[C@@](C)(OC)[C@@H](O)[C@H](C)O2)[C@H](C)[C@@H](O[C@@H]2O[C@H](C)C[C@H](N(C)C)[C@H]2O)[C@](C)(O)C[C@@H](C)/C(=N\\OCOCCOC)[C@H](C)[C@@H](O)[C@]1(C)O", "test": "microbial growth, disc diffusion", "system": "ATCC6633", "conditions": "20000 µg/mL, 24 h", "endpoint": "inhibition zone", "result": "23 mm"}
{"Compound": "CO[C@H]1O[C@H](COC(c2ccccc2)(c2ccccc2)c2ccccc2)[C@@H](OC(=O)c2ccc(C(C)(C)C)cc2)[C@H](OC(=O)c2ccc(C(C)(C)C)cc2)[C@H]1OC(=O)c1ccc(C(C)(C)C)cc1", "test": "microbial killing, broth dilution", "endpoint": "MBC", "result": "16 µg/mL"}
{"Compound": "CC1(C)S[C@@H]2[C@H](NC(=O)[C@H](N)c3ccccc3)C(=O)N2[C@H]1C(=O)O", "test": "microbial growth, agar dilution", "system": "ATCC6633", "conditions": "26.93 µM", "endpoint": "inhibition", "result": "100%"}
{"Compound": "O=C(O)CN1C(=O)/C(=C/c2ccc(-c3ccc(N(c4ccccc4)c4ccccc4)cc3)cc2)NC1=S", "test": "microbial killing, broth dilution", "system": "ATCC6633", "endpoint": "MBC", "result": "3.9 µg/mL"}
{"Compound": "Cc1ccc(-c2nn(-c3ccccc3)cc2C=C(C#N)C2=NC(=O)CS2)cc1", "test": "microbial growth, well diffusion", "conditions": "100000 µg/mL", "endpoint": "inhibition zone", "result": "21 mm"}
{"Compound": "O=C(O)CN1C(=O)/C(=C/c2c3ccccc3c(-c3ccc(N(c4ccccc4)c4ccccc4)cc3)c3ccccc23)NC1=S", "test": "microbial killing, broth dilution", "system": "ATCC6633", "endpoint": "MBC", "result": "> 1000 µg/mL"}
{"Compound": "N#CC(=Cc1ccccc1O)C1=NC(=O)C(=Cc2cn(-c3ccccc3)nc2-c2ccccc2)S1", "test": "microbial killing, broth dilution", "endpoint": "MBC", "result": "0.5 µg/mL"}
{"Compound": "Cc1cc(N)c2ccccc2[n+]1CCCCCCCCCC[n+]1c(C)cc(N)c2ccccc21", "test": "microbial growth, disc diffusion", "conditions": "50 µg/disc", "endpoint": "inhibition zone", "result": "11 mm"}
{"Compound": "O=C(O)CN1C(=O)/C(=C/c2ccc(-c3ccc(N(c4ccccc4)c4ccccc4)cc3)cc2)SC1=S", "test": "microbial killing, broth dilution", "system": "ATCC6633", "endpoint": "MBC", "result": "1.95 µg/mL"}
